Only some compounds are listed: those with a hit (about 1.8% of all), similar ones and a draw of the others.
FAK inh: blocks human focal adhesion kinase activity | Q05397 | biochemical FAK kinase activity assay | inhibition, %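 (tested at 7 µM)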 | hit rate 0.84% among 97,000 | AID 727;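 further: 0% = DMSO and 100% = reference compound high control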
Target sequence (Q05397 whole entry, looked up): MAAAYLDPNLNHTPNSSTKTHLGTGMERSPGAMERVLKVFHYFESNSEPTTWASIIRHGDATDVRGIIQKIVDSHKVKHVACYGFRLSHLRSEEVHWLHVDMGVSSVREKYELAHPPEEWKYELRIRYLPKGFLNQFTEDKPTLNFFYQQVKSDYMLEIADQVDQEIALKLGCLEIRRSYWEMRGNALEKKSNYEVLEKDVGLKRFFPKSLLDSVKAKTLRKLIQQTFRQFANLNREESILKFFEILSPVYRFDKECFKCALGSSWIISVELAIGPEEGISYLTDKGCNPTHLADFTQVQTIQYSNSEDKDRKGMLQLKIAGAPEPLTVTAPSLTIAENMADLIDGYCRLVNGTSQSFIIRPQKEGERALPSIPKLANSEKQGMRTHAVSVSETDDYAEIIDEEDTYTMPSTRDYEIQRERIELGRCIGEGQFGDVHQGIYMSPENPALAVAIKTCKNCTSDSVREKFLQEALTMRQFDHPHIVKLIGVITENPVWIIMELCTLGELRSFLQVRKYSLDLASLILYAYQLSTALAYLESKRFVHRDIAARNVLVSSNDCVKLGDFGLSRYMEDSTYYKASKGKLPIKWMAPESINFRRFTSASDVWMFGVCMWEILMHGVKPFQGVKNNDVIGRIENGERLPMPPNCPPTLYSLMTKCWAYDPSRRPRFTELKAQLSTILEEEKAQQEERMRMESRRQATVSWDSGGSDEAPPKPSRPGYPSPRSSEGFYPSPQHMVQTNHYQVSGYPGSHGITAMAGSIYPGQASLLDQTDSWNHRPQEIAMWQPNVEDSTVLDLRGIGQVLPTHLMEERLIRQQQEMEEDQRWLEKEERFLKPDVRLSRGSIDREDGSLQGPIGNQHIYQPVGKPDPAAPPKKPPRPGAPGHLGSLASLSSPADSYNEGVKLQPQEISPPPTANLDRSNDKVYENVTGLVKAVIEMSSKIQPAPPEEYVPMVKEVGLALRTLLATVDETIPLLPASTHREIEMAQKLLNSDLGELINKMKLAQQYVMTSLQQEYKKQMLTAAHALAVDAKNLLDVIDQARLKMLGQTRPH
PTPN22 inh 2: blocks human PTPN22 phosphatase activity. inhibition, % at 2 µM. Q9Y2R2. AID 640. recombinant LYP catalytic domain, DiFMUP fluorescence. hit rate 0.21% among 96,000;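 active means inhibition at 2 µM at or above a set limit, the screen mean plus 3 SD, cut at about 24% in these data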;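 further: 0% = DMSO with enzyme and 100% = enzyme fully blocked by orthovanadate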
Rev-RRE block: HIV Rev-RRE protein-RNA interaction inhibition | Rev peptide-RRE RNA binding, FRET | inhibition, % at 8 µM | hit rate 0.79% among 97,000;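 active means inhibition above the screen-wide mean plus 3 SD, cut at about 35% in these data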;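 further: 0% = median DMSO wells and 100% = median Neomycin B control wells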
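Test system: labelled RRE RNA duplex and labelled Rev peptide. Times: 5 min compound–RNA preincubation, then 15 min with peptide, 25 °C. Doses: single-dose 8 µM. Measured by: FRET, excitation 480 nm, emission 540 nm donor and 671 nm acceptor. Measure: % inhibition of FRET ratio versus controls.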
LYP act: LYP (human) phosphatase activation; Q9Y2R2; recombinant LYP, DiFMUP fluorescence; 0 = plate median, 100 = signal doubled; activation, % at 2 µM; hit rate 0.11% among 96,000;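 active means activation at 2 µM above a set limit, the mean plus 5 SD, cut at about 37% in these data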
LYP act confirm: confirmation of human LYP phosphatase activators; shares compounds with LYP act; Recombinant LYP, DIFMUP fluorescence, activation; zero set by plate's median compound well; activation, % at 2 µM; 100 tested, under 10 active; call rule not given here
FAK inh conf: confirmation of human focal adhesion kinase (FAK) inhibitors; shares compounds with FAK inh; FAK kinase biochemical inhibition assay; inhibition, % at 7 µM; hit rate 28% among 750
Starred values were filed as active, the others as inactive; [ ] = dose if it differs, or a comment. Unless noted, no stated cut-off is given here; in the data, active means inhibition above about 19%; inactive means the rest.

What do the screens show for `O=C1C(=O)c2ccccc2-c2ccccc21`?
FAK inh: 59*; PTPN22 inh 2: 6; Rev-RRE block: 7; LYP act: -6; FAK inh conf: 59*

Results for COc1ccc(P2(=O)Nc3ccccc3N2)cc1 ?
FAK inh: 40*; PTPN22 inh 2: -15; Rev-RRE block: 61*; LYP act: 14; FAK inh conf: 14

What do the screens show for `CC[N+](C)(CC)CCCOC(=O)C(O)(c1ccccc1)C1CCCCC1` (configuration not stated)?
FAK inh: 3; PTPN22 inh 2: -3; Rev-RRE block: -5; LYP act: 4

Results for COc1ccc2c(c1)c(C(=O)O)c(C)n2CC(C)C ?
FAK inh: 10; PTPN22 inh 2: -2; Rev-RRE block: 7; LYP act: 0

What do the screens show for `Cc1ccc(N2C(=O)/C(=C/c3ccc(CN(CCC#N)S(C)(=O)=O)o3)C(=O)NC2=S)cc1C`?
FAK inh: -7; PTPN22 inh 2: 6; Rev-RRE block: 29; LYP act: -1

How did CN1C(=O)/C(=C\c2ccc(N3CCCCC3)o2)C(=O)NC1=S do in these assays?
FAK inh: 12; PTPN22 inh 2: 1; Rev-RRE block: 128*[fluorescence artefact?]; LYP act: 4

How did CC(C)CCC1(CN2CCCC2=O)C(=O)NC(=O)NC1=O do in these assays?
FAK inh: -2; PTPN22 inh 2: -36; Rev-RRE block: 2; LYP act: 39*; LYP act confirm: 5

Results for Cc1cc(/C=C2/C(=O)NC(=O)N(c3ccccc3)C2=O)c(C)n1-c1ccc(F)cc1 ?
FAK inh: -3; PTPN22 inh 2: 9; Rev-RRE block: 26; LYP act: -7

How did CC(C)CNC(=O)c1c(N)n(Cc2ccc3c(c2)OCO3)c2nc3ccccc3nc12 do in these assays?
FAK inh: 31*; PTPN22 inh 2: 13; Rev-RRE block: 19; LYP act: -11; FAK inh conf: 0

How did O=c1[nH]c(=O)n(Cc2ccco2)c(O)c1C=NCc1cccs1 do in these assays?
FAK inh: -4; PTPN22 inh 2: 3; Rev-RRE block: 5; LYP act: -2

How did O=P(O)(O)C12CC3CC(CC(C3)C1)C2 do in these assays?
FAK inh: -4; PTPN22 inh 2: 7; Rev-RRE block: 10; LYP act: -7

What do the screens show for `O=C1NC(=O)C(CCc2ccncc2)(c2ccccc2)C(=O)N1`?
FAK inh: 5; PTPN22 inh 2: 0; Rev-RRE block: 4; LYP act: -4

How did CC1CCN(S(=O)(=O)c2ccc(NN=C(C#N)C#N)cc2)CC1 do in these assays?
FAK inh: -1; PTPN22 inh 2: 26*; Rev-RRE block: 7; LYP act: -24

Results for CN(C)c1ccc(C(=O)c2ccc(N(C)C)cc2)cc1 ?
FAK inh: 3; PTPN22 inh 2: -7; Rev-RRE block: 7; LYP act: 5

How did O=C1NC(=O)C(=Cc2cn(CCOc3ccc4c(c3)OCO4)c3ccccc23)C(=O)N1 do in these assays?
FAK inh: 3; PTPN22 inh 2: 26*; Rev-RRE block: 44*; LYP act: -26

What do the screens show for `CCCCn1c(O)c(C(C)=NC(Cc2c[nH]c3ccccc23)C(=O)OC)c(=O)[nH]c1=O` (configuration not stated)?
FAK inh: -7; PTPN22 inh 2: 7; Rev-RRE block: 2; LYP act: -4

What do the screens show for `CC1OC(NCCc2ccccc2)C(O)C(O)C1O` (configuration not stated)?
FAK inh: 4; PTPN22 inh 2: 8; Rev-RRE block: 8; LYP act: -6

Results for Nc1c(C(=O)NC2CCCC2)c2nc3ccccc3nc2n1CC1CCCO1 (configuration not stated) ?
FAK inh: 36*; PTPN22 inh 2: -9; Rev-RRE block: 7; LYP act: 6; FAK inh conf: 0

Results for Cc1cccc(N2C(=O)/C(=C/c3ccc(CN(CCC#N)S(C)(=O)=O)o3)C(=O)NC2=S)c1 ?
FAK inh: -5; PTPN22 inh 2: 4; Rev-RRE block: 25; LYP act: -2

Results for C/C(=C\c1ccc(N(C)C)cc1)[N+](=O)[O-] ?
FAK inh: -6; PTPN22 inh 2: -6; Rev-RRE block: 73*; LYP act: 9

Results for CCCC1COC(Cn2cncn2)(c2ccc(Cl)cc2Cl)O1 (configuration not stated) ?
FAK inh: 7; PTPN22 inh 2: 62*; Rev-RRE block: 7; LYP act: -61

Results for CCCCn1c(C)c(C(=O)O)c2cc(OC)ccc21 ?
FAK inh: 32*; PTPN22 inh 2: -7; Rev-RRE block: 9; LYP act: 4; FAK inh conf: 11

How did CN1C(=O)/C(=C/c2ccc(N3CCCCCC3)o2)C(=O)NC1=S do in these assays?
FAK inh: 7; PTPN22 inh 2: 4; Rev-RRE block: 126*[fluorescence artefact?]; LYP act: -3

How did COCCNC(=O)c1c(N)n(CCC(C)C)c2nc3ccccc3nc12 do in these assays?
FAK inh: 26*; PTPN22 inh 2: 14; Rev-RRE block: 16; LYP act: -12; FAK inh conf: 2

How did CN1/C(=C\C=C\C2=[N+](C)c3ccc4ccccc4c3C2(C)C)C(C)(C)c2ccccc21 do in these assays?
FAK inh: -66; PTPN22 inh 2: 33*; Rev-RRE block: inactive; LYP act: -31

Results for CCOC(=O)C(O)(c1ccc(NC(=O)NC2CCCCC2)cc1)C(F)(F)F (configuration not stated) ?
FAK inh: 0; PTPN22 inh 2: -10; Rev-RRE block: 13; LYP act: 7

What do the screens show for `COc1ccc(Cn2c(N)c(C(=O)NCc3ccco3)c3nc4ccccc4nc32)cc1OC`?
FAK inh: 34*; PTPN22 inh 2: 5; Rev-RRE block: 31; LYP act: -6; FAK inh conf: 0

How did CC(C)CCn1c(N)c(C(=O)NCc2cccs2)c2nc3ccccc3nc21 do in these assays?
FAK inh: 23*; PTPN22 inh 2: 6; Rev-RRE block: 8; LYP act: -2; FAK inh conf: -3

How did CC(C)CCNC(=O)c1c(N)n(Cc2ccc3c(c2)OCO3)c2nc3ccccc3nc12 do in these assays?
FAK inh: 4; PTPN22 inh 2: -2; Rev-RRE block: 19; LYP act: 3

What do the screens show for `CCOC(=O)N1CCC(NC(=O)CCc2nc(C3=CCN(C)CC3)no2)CC1`?
FAK inh: 0; PTPN22 inh 2: -6; Rev-RRE block: 6; LYP act: 3

What do the screens show for `Cc1ccc(C2N(c3cc(C)on3)C(=O)C3CCCN32)cc1` (configuration not stated)?
FAK inh: -4; PTPN22 inh 2: 6; Rev-RRE block: 0; LYP act: -8

Results for O=c1cccc2n1CC1CC2CN(S(=O)(=O)c2ccccc2)C1 (configuration not stated) ?
FAK inh: 0; PTPN22 inh 2: 4; Rev-RRE block: 8; LYP act: 0

Results for COc1cc(/C=C2\C(=O)NC(=O)N(c3ccccc3)C2=O)cc(OC)c1O ?
FAK inh: -1; PTPN22 inh 2: 16; Rev-RRE block: 59*; LYP act: -14

Compound activity as filed in PubChem.
